Source: PubChem BioAssay
MC4R barr agon: activates human MC4R beta-arrestin recruitment; U2OS MC4R beta-arrestin complementation, luminescence; percent of melanotan II response, DMSO zero; 0.98% of 360,000 active; activation, % at 8.9 µM; P32245; AID 540308;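 active = activation above a per-plate cutoff, the mean activation of sample wells on that plate plus 3 SD, cut at about 8% in these data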
MC4R antagonist: blocks human MC4R cAMP signaling. inhibition, % at 6.5 µM. MC4R-expressing cells, MTII-stimulated cAMP, LANCE TR-FRET. 0.48% of 360,000 active. P32245;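 active = inhibition above its plate's cutoff, the mean of tested wells on that plate plus 3 SD, cut at about 29% in these data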
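system = U2OS cells with stable human MC4R expression | also added = Melanotan II challenge after compound preincubation | dosing = one concentration, 6.5 µM nominal | incubation = compound 30 min, challenge 1 h, detection 1 h | measured by = TR-FRET with Eu-cAMP and labeled anti-cAMP, 671 nm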
aDG glyco act: increases alpha dystroglycan glycosylation | Pro5-aDG cells, alpha-DG glycosylation AlphaScreen (IIH6); 0% Pro5, 100% B10-LARGE cell signal | activation, % at 10 µM | 0.22% of 360,000 active;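 active = activation of at least 8% versus controls, or a plate z-score of at least 8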;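 note: Pro5 are CHO cells carrying HIG-tagged alpha-DG that lacks glycosylation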
TAG inh: reduces triacylglycerol accumulation in H9c2 cells. Nile Red lipid (TAG) fluorescence; cells loaded with 200 µM oleic acid. 0.66% of 230,000 active. inhibition, % at 12.5 µM;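 active = pattern-corrected inhibition of lipid staining of at least 50% with the nuclear-stain viability signal not falling by more than 50%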
TbMetRS inhib: blocks T. brucei methionyl-tRNA synthetase activity | purified T. brucei MetRS, ATP depletion, Kinase-Glo luminescence | inhibition, % at 11.9 µM | 0.4% of 360,000 active;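 active = inhibition above a per-plate cutoff of the control wells' mean inhibition plus 3 SD, cut at about 5.5% in these data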
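technique = Kinase-Glo luminescence, ATP depletion format | system = purified MetRS (methionyl-tRNA synthetase) enzyme from Trypanosoma brucei | timing = 15 min preincubation, 2 h reaction, all 25 °C | evaluation = percent inhibition versus plate control medians | dosing = single dose, 11.9 µM final nominal, 0.9% final DMSO | also added = substrates ATP, L-methionine and bulk Escherichia coli tRNA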
NTR1 agonist: activates human neurotensin receptor 1; AID 493036; 0.17% of 330,000 active; P30989; NTR1-U2OS beta-arrestin-GFP spot imaging, agonist mode; activation, % at 20 µM;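 active = activation at or above 40% of the spot to cytoplasm intensity ratio, with at least 20 cells analyzed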
Target sequence (P30989 whole entry, looked up): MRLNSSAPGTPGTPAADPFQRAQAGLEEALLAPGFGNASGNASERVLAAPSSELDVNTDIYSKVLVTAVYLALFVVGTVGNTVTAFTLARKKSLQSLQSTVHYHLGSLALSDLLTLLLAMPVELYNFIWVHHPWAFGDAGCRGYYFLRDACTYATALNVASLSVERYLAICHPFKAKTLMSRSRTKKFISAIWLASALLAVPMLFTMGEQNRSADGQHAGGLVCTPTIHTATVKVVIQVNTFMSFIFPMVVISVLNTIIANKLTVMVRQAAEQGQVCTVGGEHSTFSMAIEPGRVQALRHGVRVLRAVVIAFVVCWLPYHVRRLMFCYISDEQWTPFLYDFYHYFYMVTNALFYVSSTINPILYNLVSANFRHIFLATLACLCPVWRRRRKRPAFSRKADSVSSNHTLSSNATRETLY
MC4R barr conf: human MC4R beta-arrestin agonism confirmation; 31% of 2,400 active; AID 602192; activation, % at 8.9 µM; U2OS MC4R beta-arrestin recruitment, luminescence; scaled DMSO 0%, Melanotan II 100%; shares compounds with MC4R barr agon;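 active = mean activation across replicates above the hit cutoff set in the earlier primary screen, cut at about 8% in these data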
MOR DOR agonist: activates mu-delta opioid heterodimer, MC4R agonist counter-screen. activation, % at 9.2 µM. AID 602194. U2OS PathHunter beta-arrestin, beta-gal luminescence; percent of deltorphin B response, DMSO zero. shares compounds with MC4R barr agon. 5.8% of 2,400 active;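 active = mean activation across replicates exceeds the hit threshold derived in the earlier primary screen, cut at about 18% in these data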
A number is an active result; 0 = inactive; - = no result shown. This is a sample that favours compounds with a hit; in the whole collection about 2.4% have one here.

SMILES	MC4R barr agon	MC4R antagonist	aDG glyco act	TAG inh	TbMetRS inhib	NTR1 agonist	MC4R barr conf	MOR DOR agonist
O=C1C=CC(=O)N1Cc1ccncc1	0	0	0	0	0	-	-	-
COc1ccc(NC(=O)c2cc([N+](=O)[O-])ccc2NC(=O)CNCc2ccccn2)c(OC)c1	13	0	0	-	0	0	13	0
COc1ccc(-c2nnc(SCC(=O)Nc3cccc(Cl)c3)o2)cc1	16	0	0	0	0	0	0	0
O=C(c1ccccc1)N1N=C(c2ccccc2)CC1c1ccccc1O (centres undefined)	17	0	0	-	0	0	11	0
CCC(C)CN1C(=O)CN(S(C)(=O)=O)CC1(C)C(=O)Nc1c(C)cccc1C (centres undefined)	-	-	0	-	0	-	-	-
CC(C)c1ccc(NC(=O)COC(=O)/C=C/c2cccc([N+](=O)[O-])c2)cc1	16	0	0	-	0	0	0	0
CN(C)c1cc[n+](/C(C(=S)Nc2ccc(SC(F)F)cc2)=C(/[O-])c2ccccc2)cc1	0	0	0	0	0	0	-	-
O=C(OCc1ccccc1)/C(=C/c1cccc2ccccc12)NC(=O)c1ccccc1	14	0	0	-	0	0	0	0
Cn1c(=O)c(C(=O)NNC(=O)c2cccc(Cl)c2)c(O)c2ccccc21	9.8	0	0	-	0	0	0	0
O=C(Nc1cc(C(F)(F)F)ccc1N1CCOCC1)c1cn2ccccc2n1	12	0	0	0	0	0	0	0
O=c1cc(/C=C/c2ccccc2)oc2c1ccc1ccccc12	28.6	0	0	-	0	0	16.0	0
CCCCC(=O)N(C)c1c(CC)nc2c(OCc3ccccc3C)cccn12	0	0	0	0	0	-	-	-
CCc1nc2ccc(C(=O)N(C)CCCN(C)C)cn2c1N(C)Cc1cc2ccccc2s1	0	0	0	0	0	-	-	-
CCOc1ccc(Nc2oc(-c3cccs3)nc2C#N)cc1	18	0	0	-	0	0	0	0
O=C(COc1cccc2cccnc12)Nc1ccccc1N1CCOCC1	0	0	0	0	0	0	-	-
O=C(COC(=O)c1ccccc1Nc1cccc(C(F)(F)F)c1)NCc1ccco1	13.0	0	0	0	0	0	0	0
CN1C(=O)/C(=C/c2cc3c(cc2Br)OCO3)NC1=S	10.9	0	0	-	0	0	0	0
Cc1nc(NC(=O)c2ccco2)sc1-c1csc(Nc2ccc(Cl)cc2)n1	10	0	0	-	0	0	9.1	0
Cc1ccc(Cn2ccsc2=NC(=O)COC(=O)c2ccc(NC(=O)CC#N)cc2)cc1	0	0	0	0	0	0	-	-
O=C(NCc1ccc(F)cc1)c1cc(C2CCCCN2S(=O)(=O)Cc2ccccc2)on1 (centres undefined)	0	0	0	0	0	-	-	-
Cc1nn(C(=O)CNC(=O)c2ccccc2)c(C)c1C	0	0	0	0	0	0	-	-
Oc1ccc(N2CCN(c3ncnc4sc(-c5ccccc5)cc34)CC2)cc1	47.6	0	0	0	0	-	33.7	0
O=C(/C=C/c1ccccc1)NC(NC(=S)Nc1cccc(Cl)c1)C(Cl)(Cl)Cl (centres undefined)	0	0	0	0	0	0	-	-
COc1ccc(Nc2nc(N)c([N+](=O)[O-])c(NCCO)n2)cc1	0	0	0	0	0	0	-	-
CCCC1=[N+](CC(=O)c2ccc(Br)cc2)CCn2cccc21	0	0	0	0	0	0	-	-
SMILES	MC4R barr agon	MC4R antagonist	aDG glyco act	TAG inh	TbMetRS inhib	NTR1 agonist	MC4R barr conf	MOR DOR agonist
COc1ccccc1-c1cc(C(=O)Nc2cc(C)nn2-c2ccccc2)no1	9.9	0	0	-	0	0	0	0
COCCNC(=O)c1cc2c(c(-c3cccc(-c4cc5ccccc5o4)c3)n1)[C@@H](CCO)N(S(=O)C(C)(C)C)C2 (some centres undefined)	-	-	0	-	0	-	-	-
CCc1ccc(C(=O)NC(=S)Nc2ccc3c(c2)OCCO3)cc1	0	0	0	0	0	0	-	-
Clc1ccc(N2O[C@H]3C=C[C@@H]2C3)nc1	-	-	0	-	0	-	-	-
O=CNc1cc(-c2cccc(F)c2)cn2c(-c3ccc(F)cc3)cnc12	12	0	0	0	0	-	16	0
Cc1ccc(C(=O)NCC(=O)OCC(=O)Nc2cc(S(=O)(=O)N3CCOCC3)ccc2C)cc1	0	0	0	0	0	0	-	-
COc1ccccc1CNc1nc(NCc2ccc3occc3c2)c2sccc2n1	0	0	0	0	0	-	-	-
OC[C@@H]1CN(Cc2ccccc2)C[C@H](n2cnc3c(NCc4ccncc4)ncnc32)O1	0	0	0	0	0	-	-	-
Cc1cc(C)nc(Nc2nc(C(N)Cc3ccc(Cl)cc3)cs2)n1 (centres undefined)	9.8	0	0	0	0	-	27.8	0
c1cncc(CNc2ncnc3ccc(-c4cccnc4)cc23)c1	0	0	0	0	0	0	-	-
CC(C)NC(=O)c1ccc2sc([C@H]3C[C@H](O)[C@@H](CO)O3)nc2c1	0	0	0	0	0	-	-	-
NC(Cc1ccccc1)c1csc(NC(=O)c2cccc(OC(F)(F)F)c2)n1 (centres undefined)	0	0	0	0	0	-	-	-
NC(CCc1ccccc1)c1csc(NC(=O)Nc2ccccc2Oc2ccccc2)n1 (centres undefined)	18	0	0	0	0	-	0	25
CCOc1ccc(C2CC(c3ccc(CC)cc3)Nc3nc(N)nn32)cc1 (centres undefined)	10	0	0	0	0	0	0	0
NC(=O)CC(NC(=O)Cc1ccc(Br)cc1)c1ccc(NC2CCCCCCC2)c([N+](=O)[O-])c1 (centres undefined)	11	0	0	0	0	-	0	0
